Test system: MS2 coat protein
Assay: apparent Kd, MS2 coat protein; higher = weaker binding; RNA-MaP array; FMN 200 µM where present
Summary of the method: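 The apparent Kd is reported as the median of filtered per-cluster binding-curve fits. To get these curves, designs transcribed by stalled E. coli RNA polymerase on Illumina sequencing-chip clusters were titrated with SNAP-549-labelled MS2 coat protein from 0.7 or 1.5 nM, doubling to 3 µM. Titrations were run without and then with constant ligand in 100 mM Tris-HCl pH 7.5, 80 mM KCl, 4 mM MgCl2, BSA, DTT, yeast tRNA and Tween-20, and green signal was normalised to red-channel RNA signal and control-cluster median Fmax.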

[1] = designed as: ON switch for flavin mononucleotide, no ligand
[2] = ligand present: flavin mononucleotide, designed as: ON switch for flavin mononucleotide
[3] = designed as: OFF switch for flavin mononucleotide, no ligand
[4] = ligand present: flavin mononucleotide, designed as: OFF switch for flavin mononucleotide

## UUAUUUGUACAAGGAUAUCUAUUAUAUUCACGUCCUACAUGAGGAUCACCCAUGUUAUAUAUUUUAGAGAAGGUGUAUUGUCUG
[1]
  apparent Kd: 31.9 nM
[2]
  apparent Kd: 35.3 nM

## UUCACCUUAUUUUACAUGAGGAUCACCCAUGUUUUUUUUACGUAGGAUAUCGAUGCUUGUUUAUUCGAGAAGGACGAUGUAAGU
[1]
  apparent Kd: 36.6 nM
[2]
  apparent Kd: 32.4 nM

## UUCAGCUCGUGAGGAUAUACAACACUGCUUCGGCAGUGUAUUAAGAUCACAUGAGGAUCACCCAUGUAGAAGGCACGAGCUGAU
[3]
  apparent Kd: 14.8 nM
[4]
  apparent Kd: 290 nM

## UUCAGCUCGUGAGGAUAUACAUGUGCUGGAAACAGCACUAUUAAGAUCACAUGAGGAUCACCCAUGUAGAAGGCACGAGCUGAG
[3]
  apparent Kd: 48 nM
[4]
  apparent Kd: 585 nM

## UUCAGCUCGUGAGGAUAUACAUGUGCUGGAAACAGCACUAUUAAGUUCACAUGAGGAUCACCCAUGUAGAAGGCACGAGCUGAG
[3]
  apparent Kd: 14.9 nM
[4]
  apparent Kd: 19.3 nM

## UUCAUGUGAGGAUAUGUGUACUGCUUUCUGUUUAGAUGUACACAGAAGGCACAUGAGGAUCACCCAUGUAGUAC
[3]
  apparent Kd: 45.5 nM
[4]
  apparent Kd: 31.8 nM

## UUCCUCGUUGUGAGGAUAUCGUCCGUGUUUUGUUACGAGAAGGCACAUGAGGAUCACCCAUGUUACUUGAUGUU
[3]
  apparent Kd: 18.7 nM
[4]
  apparent Kd: 110 nM

## UUCGACGUCGUAGGAUAUGUAGGAUAUUCCUACAUGAGGAUCACCCAUGUUGACAUGGAAGAAGGACAGAAGGACGAUGUCCAU
[1]
  apparent Kd: 301 nM
[2]
  apparent Kd: 6.4 nM

## UUCGUGCAGCUUUGCUGUACGCGUACAUGAGGAUCACCCAUGUAGGAUAUGGUAGGCAAAGCUUACUAGAAGGAUAUAGUGAUU
[3]
  apparent Kd: 9.34 nM
[4]
  apparent Kd: 9.4 nM

## UUCGUGCAGCUUUGCUGUACGCGUACAUGAGGAUCACCCAUGUAGGAUAUGGUAGGCAAAGUUUACUAGAAGGAUAUAGUGAUC
[3]
  apparent Kd: 13.2 nM
[4]
  apparent Kd: 14.3 nM

## UUCUAACGAGGAUAUCGAUGGUGGAACAUGAGGAUCACCCAUGUAUGAGAUAUUGUAGUUCGAGAAGGCGUUCAGU
[3]
  apparent Kd: 42.1 nM
[4]
  apparent Kd: 32.5 nM

## UUCUGGCUAGGAUAUACAGUGUCCACGAGUUAGUUGCCCUAACAUGAGGAUCACCCAUGUAGAAGGAGCGAGAA
[3]
  apparent Kd: 48.2 nM
[4]
  apparent Kd: 83.7 nM

## UUCUGUGCCCAAAGUUAAAGCACAUGAGGAUCACCCAUGUGAAAGGAUAUGUGGCGUGUAACGUUAUAGAAGGUUCACAAACAA
[3]
  apparent Kd: 31.9 nM
[4]
  apparent Kd: 105 nM

## UUCUUCUGAGGAUAUACAUAGAUUUACAUGAGGAUCACCCAUGUUCCUCUAUGUAUAAAUGUAGAAGGCAGAAGUU
[3]
  apparent Kd: 16.9 nM
[4]
  apparent Kd: 91.2 nM

## UUCUUUACACGAGGAUAUCAUACAUGAGGAUCACCCAUGUUACUUUGUCUGUUAUUAUGUAUUAUUGAGAAGGCGUUUUUCUUU
[3]
  apparent Kd: 20.7 nM
[4]
  apparent Kd: 17.9 nM

## UUGAAUUGAAACAUGAGGAUCACCCAUGUGUCAUAAUUGACAUAGGAUAUGUAUAUACUUUUAUAAUAGAAGGAUGACGAUACU
[1]
  apparent Kd: 15.6 nM
[2]
  apparent Kd: 12.7 nM

## UUGAGGUAGGAGAAGGACAGAGGCGGAAACACAAACAUGAGGAUCACCCAUGUAGGAUAUCCUAACUAACGAGAAUACCUCAAG
[3]
  apparent Kd: 6.36 nM
[4]
  apparent Kd: 6.89 nM

## UUGAGGUGUCAAGGAUAUGCUACCGUUUCGGUAGCAGAAGGUGAUCACAUGAGGAUCACCCAUGUAUGCAUGCGUGAGCGUGCU
[1]
  apparent Kd: 45.6 nM
[2]
  apparent Kd: 285 nM

## UUGCCUCAGAACAUGAGGAUCACCCAUGUGCUGCGGGCAACGUAGGAUAUGAUGGUAUGAUACCAUCAGAAGGAUGAUGGUACC
[1]
  apparent Kd: 5.96 nM
[2]
  apparent Kd: 5.33 nM

## UUGCCUCAGAACAUGAGGAUCACCCAUGUGCUGCGGGCAACGUAGGAUAUGAUGGUUCGAUACCAUCAGAAGGAUGAUGGUACC
[1]
  apparent Kd: 5.42 nM
[2]
  apparent Kd: 5.22 nM

## UUGCGCUGUCGAGAGGAUAUGCGGUGUUGGACAUGAGGAUCACCCAUGUUUGCGAUAGCUUUACGGUAGAAGGCUCUUCAGCUGC
[1]
  apparent Kd: 63.9 nM
[2]
  apparent Kd: 35.9 nM

## UUGCUACAUGAGGAUCACCCAUGUCAGGAUAUAGUGCAUAGCGUGGAAGCUCUGUCGAUUAGAAGGGACUGUCU
[3]
  apparent Kd: 25.2 nM
[4]
  apparent Kd: 27.4 nM

## UUGGACGCCGUAGGAUAUGUAGGAUAUUCCUACAUGAGGAUCACCCAUGUUGACAUGGAAGAAGGACAGAAGGACGAUGUCCAU
[1]
  apparent Kd: 277 nM
[2]
  apparent Kd: 4.78 nM

## UUGGACGUCGUAGGAGAUGUAGGAUAUUCCUACAUGAGGAUCACCCAUGUUGACAUGGAAGAAGGACAGAAGGACGAUGUCCAU
[1]
  apparent Kd: 294 nM
[2]
  apparent Kd: 8.27 nM

## UUGGACGUCGUAGGAUAUGUAGGAUAAUCCUACAUGAGGAUCACCCAUGUUGACAUGGAAGAAGGACAGAAGGACGAUGUCCAU
[1]
  apparent Kd: 1120 nM
[2]
  apparent Kd: 87.5 nM

## UUGGACGUCGUAGGAUAUGUAGGAUAUUCCUACAUGAGGAUCACCCAUGUGGACAUGGAAGAAGGACAGAAGGACGAUGUCCAU
[1]
  apparent Kd: 63.7 nM
[2]
  apparent Kd: 4.7 nM

## UUGGACGUCGUAGGAUAUGUAGGAUAUUCCUACAUGAGGAUCACCCAUGUUGACAUGGAAGAAGGACAGAAGGACGAUUUCCAU
[1]
  apparent Kd: 284 nM
[2]
  apparent Kd: 5.41 nM

## UUGGACGUCGUAGGAUAUGUAGGAUAUUCCUACAUGAGGAUCACCCAUGUUGACAUGGAAGAGGGACAGAAGGACGAUGUCCAU
[1]
  apparent Kd: 606 nM
[2]
  apparent Kd: 30.5 nM

## UUGGACGUCGUAGGAUAUGUAGGAUAUUCCUACAUGAGGAUCACCCAUGUUGACAUGGAAGCAGGACAGAAGGACGAUGUCCAU
[1]
  apparent Kd: 578 nM
[2]
  apparent Kd: 14.3 nM

## UUGGACGUCGUAGGAUAUGUAGGAUAUUCCUACAUGAGGAUCACCCAUGUUGACAUGGAGGAAGGACAGAAGGACGAUGUCCAU
[1]
  apparent Kd: 667 nM
[2]
  apparent Kd: 98 nM

## UUGGACGUCGUAGGAUAUGUAGGAUAUUCCUACAUGAGGAUCACCCAUGUUGACAUGGUAGAAGGACAGAAGGACGAUGUCCAU
[1]
  apparent Kd: 423 nM
[2]
  apparent Kd: 53.4 nM

## UUGGACGUCGUAGGAUAUGUAGGAUAUUCCUACAUGAGGAUCACCCAUGUUGCCAUGGAAGAAGGACAGAAGGACGAUGUCCAU
[1]
  apparent Kd: 253 nM
[2]
  apparent Kd: 4.48 nM

## UUGGACGUCGUAGGAUAUGUAGGAUUUUCCUACAUGAGGAUCACCCAUGUUGACAUGGAAGAAGGACAGAAGGACGAUGUCCAU
[1]
  apparent Kd: 648 nM
[2]
  apparent Kd: 16.3 nM

## UUGGACGUGGUAGGAUAUGUAGGAUAUUCCUACAUGAGGAUCACCCAUGUUGACAUGGAAGAAGGACAGAAGGACGAUGUCCAU
[1]
  apparent Kd: 112 nM
[2]
  apparent Kd: 35 nM

## UUGGACUACGUAGGAUAUGUAGGAUAUUCCUACAUGAGGAUCACCCAUGUUAGCAUGUAAGUAGGACAGAAGGACGUGGUCCAU
[1]
  apparent Kd: 540 nM
[2]
  apparent Kd: 24.9 nM

## UUGGAGUACGUAGGAUAUGUAGGAUUUUCCUACAUGAGGAUCACCCAUGUUAGCAUGGAAGAAGGACAGAAGGACGUGCUCCAU
[1]
  apparent Kd: 1040 nM
[2]
  apparent Kd: 78.1 nM

## UUGGGUUUGCGAGGAUAUCGUAUGUGAUUUGAACGAGAAGGCGCUAUUUAAAUUAUUUUAACAUAACAUGAGGAUCACCCAUGU
[1]
  apparent Kd: 17.4 nM
[2]
  apparent Kd: 16 nM

## UUGGUGGUUUCCCGCGCUAAGAUAGGAGAAGGGUGACUGGACAUGAGGAUCACCCAUGUAUCGGCACAGGAUAUCCACAUUAAU
[1]
  apparent Kd: 223 nM
[2]
  apparent Kd: 334 nM

## UUGGUUAUACAAGGAUAUCAAUUAUAUACACAUCCUACAUGAGGAUCACCCAUGUUUUAUUUUUUUGAGAAGGUGUAUUGUCGG
[1]
  apparent Kd: 22.4 nM
[2]
  apparent Kd: 29 nM

## UUGGUUGUCGUAGGAUAUGGAGGAUAUUCCUACAUGAGGAUCACCCAUGUUCGCAUGGAAGAAGGCCAGAAGGACGAUGACCAU
[1]
  apparent Kd: 10.4 nM
[2]
  apparent Kd: 4.38 nM

## UUGGUUGUCGUAGGAUAUGUAGGAUAUUCCUACAUGAGGAUCACCCAUGUUCGCAUGGAAGAAGGACAGAAGGACGAUGACCAC
[1]
  apparent Kd: 850 nM
[2]
  apparent Kd: 9.19 nM

## UUGGUUGUCGUAGGAUAUGUAGGAUAUUCCUACAUGAGGAUCACCCAUGUUCGCAUGGAAGAAGGACAGAAGGACGAUGACCAG
[1]
  apparent Kd: 1240 nM
[2]
  apparent Kd: 9.67 nM

## UUGUUACAUGAGGAUCACCCAUGUGAGGAUAUGGUUCAGUACUGUCAUGUCGCGUACUCCAGAAGGCACAUGUU
[3]
  apparent Kd: 89.7 nM
[4]
  apparent Kd: 209 nM

## UUGUUCUGAGGAUAUACAUGAGGAUCACCCAUGUGUUUCUGCUUGGUGACUAGCGAAUGUAGAAGGCUGUUCUC
[3]
  apparent Kd: 33.6 nM
[4]
  apparent Kd: 35.6 nM

## UUGUUCUGAGGAUAUACAUGAGGAUCACCCAUGUGUUUCUGCUUGGUGUCUAGCGAAUGUAGAAGGCUGUUCUC
[3]
  apparent Kd: 21.7 nM
[4]
  apparent Kd: 22.9 nM

## UUGUUGUAUGUAGGAUAUGCAUAUUAUUAUUAUGCAGAAGGACAUGAGGAUCACCCAUGUAUGUUAUUAUUAUAUGUUAUAUAU
[3]
  apparent Kd: 27.6 nM
[4]
  apparent Kd: 35.6 nM

## UUUAAGAAUGAAGGAUAUCUAAAAGUAAUCUUAAGAGAAGGUCAAUAGAACAUGAGGAUCACCCAUGUUAGAAUAGAUGGGUUU
[3]
  apparent Kd: 96.7 nM
[4]
  apparent Kd: 110 nM

## UUUAAGUCAGGAUAUCGUUAAUUUAAUUGUUUGUUUUAGUUCGAGAAGGGACAUGAGGAUCACCCAUGUAAUUU
[3]
  apparent Kd: 34.3 nM
[4]
  apparent Kd: 38.9 nM

## UUUAAUCGAAACAUGAGGAUCACCCAUGUGUUGUAAUUAACAUAGGAUAUUUGUAUACUUUUAUAAAAGAAGGAUGAUAAUACU
[1]
  apparent Kd: 17.8 nM
[2]
  apparent Kd: 13 nM

## UUUAAUUUAAUUAAGAUCACAUGAGGAUCACCCAUGUAAUUAUAGGAUAUCAGCUCGAAUAGAGCUGAGAAGGAUAAUUACAUA
[3]
  apparent Kd: 89.5 nM
[4]
  apparent Kd: 57.7 nM

## UUUACAUUACGAGGAUAUCAUUUAUUUCAUGUUUGAGAAGGCGUUUUUUUUAUUACCUUACAUGAGGAUCACCCAUGUUUCUUU
[1]
  apparent Kd: 35.8 nM
[2]
  apparent Kd: 21.8 nM

## UUUAGUUCAGGAUAUGUAGAUUUUAACAUGAGGAUCACCCAUGUAGAUCCUGAAUUAACUACAGAAGGGAACAUUA
[3]
  apparent Kd: 21.3 nM
[4]
  apparent Kd: 75.4 nM

## UUUAGUUCAGGAUAUGUAGAUUUUAACAUGAGGAUCACCCAUGUAGAUCCUGAUCCUGCUACAGAAGGAAAGAUUU
[3]
  apparent Kd: 26.9 nM
[4]
  apparent Kd: 25.5 nM

## UUUAGUUGCGGGCAGGAUAUGUAUUAAAAUACAUGAGGAUCACCCAUGUGUGGGUAUAACACCCAACAGAAGGGCCAAUCGCGAC
[1]
  apparent Kd: 132 nM
[2]
  apparent Kd: 18.3 nM
